We go through 21 compounds from ChEMBL document CHEMBL1124937 (J Med Chem, 1990).

For test [1], the species on record is Rattus norvegicus. The test can be described thus: Relative potency(RP) was determined for the biological activity determined in rat fat cells (Beta1). In kind it is functional. The procedure, abridged: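 Rat fat cells (β1), prepared as previously described, were assayed in vitro for antagonist inhibition of cAMP accumulation, with cAMP measured by radioimmunoassay. Ki values were calculated with the Cheng–Prusoff equation. Potency is expressed relative to the progenitor drug, which was tested alongside the individual stereoisomers and the stereoisomeric mixture.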

In test [2] the target is Beta-2 adrenergic receptor (Mus musculus, UniProt P18762). The test can be described thus: Ki value was determined by accumulation of c-AMP in S-49 mouse lymphoma cells (Beta2). In kind it is cell-based. The procedure, abridged:
(§1)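 Antagonist Ki from in vitro inhibition of cyclic AMP accumulation, with cAMP quantified by radioimmunoassay. Cells were prepared as in the group's earlier work. Ki was calculated with the Cheng–Prusoff equation. The four single stereoisomers of each derivative, the stereoisomeric mixture and the parent drug were tested. Relative potency is given versus the parent drug.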

The species entered for test [3] is Rattus norvegicus. The test can be described thus: Biological activity in vitro, Ki value was determined by accumulation of c-AMP in rat fat cells (Beta1). In kind it is functional, cell-based. Put shortly: as §1

As usually defined, the Ki is the dissociation constant of the complex between target and ligand, obtained from inhibition or displacement. A low value points to a stronger hold on the target.

Chain of Beta-2 adrenergic receptor (P18762 whole entry): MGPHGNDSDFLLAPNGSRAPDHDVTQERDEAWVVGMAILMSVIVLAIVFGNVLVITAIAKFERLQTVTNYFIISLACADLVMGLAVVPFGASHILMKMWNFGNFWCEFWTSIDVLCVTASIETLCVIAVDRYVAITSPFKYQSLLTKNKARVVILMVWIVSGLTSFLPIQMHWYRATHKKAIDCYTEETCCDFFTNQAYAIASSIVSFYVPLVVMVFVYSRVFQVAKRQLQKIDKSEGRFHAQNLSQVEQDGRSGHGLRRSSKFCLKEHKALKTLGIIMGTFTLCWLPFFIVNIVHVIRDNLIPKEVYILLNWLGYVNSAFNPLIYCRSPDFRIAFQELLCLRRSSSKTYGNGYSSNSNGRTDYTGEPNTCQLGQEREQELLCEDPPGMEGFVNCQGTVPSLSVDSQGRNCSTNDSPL

Consider `CC(=O)Nc1ccc(OC[C@@H](O)CN[C@@H](C)CCCCC(=O)Nc2ccc(C(F)(F)F)cc2)cc1`, for which the Relative potency in test [1] is listed as 2. For the same compound, the Ki in test [2] turned out to be 2850 nM; in test [3] it was 350 nM.

`CC(=O)Nc1ccc(OCC(O)CNC(C)C)cc1` (stereo unspecified) [PRACTOLOL] displayed a Ki in test [3] of 700 nM. In test [2], `Cc1ccc(NC(=O)CCCCC(C)NCC(O)COc2cccc3ccccc23)cc1` (stereo unspecified) had a Ki of 43300 nM. As for `CC(=O)Nc1ccc(OC[C@@H](O)CN[C@@H](C)CCCCC(=O)Nc2ccc(C)cc2)cc1`, the Relative potency in test [1] worked out at 0.442. In addition, the Ki in test [2] worked out at 15600 nM; in test [3], 1580 nM. In test [2], `Cc1ccc(NC(=O)CCCC[C@@H](C)NC[C@H](O)COc2cccc3ccccc23)cc1` yielded a Ki of 9070 nM. In test [1], `CC(=O)Nc1ccc(OC[C@@H](O)CN[C@H](C)CCCCC(=O)Nc2ccc(C)cc2)cc1` returned a Relative potency of 2.71. In addition, the Ki stood at 810 nM in test [2] and 260 nM in test [3]. For `CC(=O)Nc1ccc(OCC(O)CNC(C)CCCCC(=O)Nc2ccc(C(F)(F)F)cc2)cc1` (stereo unspecified), the Relative potency in test [1] is reported as 7.8. For the same compound, the Ki turned out to be 390 nM in test [2] and 130 nM in test [3]. As for `C[C@H](CCCCC(=O)Nc1ccc(C(F)(F)F)cc1)NC[C@@H](O)COc1cccc2ccccc12`, the Ki in test [2] came to 130000 nM.

With `C[C@@H](CCCCC(=O)Nc1ccc(C(F)(F)F)cc1)NC[C@@H](O)COc1cccc2ccccc12` (racemic), in test [2], the Ki came to 179000 nM. In turn, `CC(=O)Nc1ccc(OC[C@H](O)CN[C@@H](C)CCCCC(=O)Nc2ccc(C)cc2)cc1` came in with a Relative potency in test [1] of 0.267. Also, the Ki in test [2] was 9240 nM; in test [3] it was 2620 nM. In test [2], `Cc1ccc(NC(=O)CCCC[C@@H](C)NC[C@@H](O)COc2cccc3ccccc23)cc1` gave an inhibition constant (Ki) of 195000 nM. `CC(=O)Nc1ccc(OC[C@H](O)CN[C@H](C)CCCCC(=O)Nc2ccc(C)cc2)cc1`: the Relative potency in test [1] is given as 0.351. The Ki in test [2] was found to be 53600 nM; in test [3], 1990 nM. For `CC(=O)Nc1ccc(OC[C@H](O)CN[C@H](C)CCCCC(=O)Nc2ccc(C(F)(F)F)cc2)cc1`, in that order: 2.92, 2170 nM and 240 nM. As for `Cc1ccc(NC(=O)CCCC[C@H](C)NC[C@H](O)COc2cccc3ccccc23)cc1`, in test [2], affinity was put at a Ki of 41000 nM. `CC(=O)Nc1ccc(OC[C@@H](O)CN[C@H](C)CCCCC(=O)Nc2ccc(C(F)(F)F)cc2)cc1`: the Relative potency in test [1] is 22.6. Further, the inhibition constant (Ki) in test [2] amounted to 146 nM; in test [3], 31 nM. On to `Cc1ccc(NC(=O)CCCC[C@H](C)NC[C@@H](O)COc2cccc3ccccc23)cc1` (racemic), for which the Ki in test [2] came to 195000 nM. For the compound `CC(=O)Nc1ccc(OC[C@H](O)CN[C@@H](C)CCCCC(=O)Nc2ccc(C(F)(F)F)cc2)cc1` (mixture of isomers), the Relative potency in test [1] is reported as 0.104. Further, the Ki in test [2] amounted to 62000 nM; in test [3], 6700 nM. With `C[C@@H](CCCCC(=O)Nc1ccc(C(F)(F)F)cc1)NC[C@H](O)COc1cccc2ccccc12`, the Ki in test [2] was 39000 nM.

In test [2], `CC(CCCCC(=O)Nc1ccc(C(F)(F)F)cc1)NCC(O)COc1cccc2ccccc12` (stereo unspecified) gave a Ki of 78000 nM.

In turn, `C[C@H](CCCCC(=O)Nc1ccc(C(F)(F)F)cc1)NC[C@H](O)COc1cccc2ccccc12` yielded a Ki in test [2] of 45900 nM. The compound `CC(=O)Nc1ccc(OCC(O)CNC(C)CCCCC(=O)Nc2ccc(C)cc2)cc1` (stereo unspecified) had a Relative potency in test [1] of 2.71. Besides, the results for the Ki in test [2] and in test [3] were 1180 nM and 260 nM, respectively.
